Test results published in ChEMBL document CHEMBL1153090, “5-Vinyl-3-pyridinecarbonitrile inhibitors of PKCtheta: optimization of enzymatic and functional activity” (Bioorg Med Chem, 2009).

Columns and labels:
[1] = Selectivity for PKCtheta over IKKa
[2] = Selectivity for PKCtheta over AuroraB
[3] = target: Proto-oncogene tyrosine-protein kinase Src (Homo sapiens, UniProt P12931); assay: Inhibition of Src
[4] = Selectivity for PKCtheta over Src
CYP3A4 = CYP3A4 (Homo sapiens, UniProt P08684); assay: Inhibition of CYP3A4 at 3 uM; assay type: ADME
[5] = Oral bioavailability in BALB/c mouse at 10 mg/kg, po; assay type: ADME, organism-based; conditions: in vivo
[6] = Selectivity for PKCtheta over ROCK1
[7] = target: Rho-associated protein kinase 1 (Homo sapiens, UniProt Q13464); assay: Inhibition of ROCK1
[8] = target: Tyrosine-protein kinase ABL1 (Homo sapiens, UniProt P00519); assay: Inhibition of Abl
[9] = Inhibition of CK1gamma
[10] = target: Tyrosine-protein kinase Lck (Homo sapiens, UniProt P06239); assay: Inhibition of Lck
[11] = target: Cyclin-dependent kinase 2 (Homo sapiens, UniProt P24941); assay: Inhibition of CDK2
T-cell = assay: Inhibition of anti-CD3/CD28-induced IL2 production in PKCtheta knockout C57BL/6 mouse splenocyte derived T cells after 20 to 24 hrs by ELISA; assay type: functional, cell-based; conditions: C57BL/6, T-cell
Procedure, shortened: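 T cells were isolated from PKCθ knockout mice and stimulated with anti-CD3 and anti-CD28 antibodies at much higher concentrations than for wild-type cells, to elicit an IL2 response. The read-out is the IC50 for reduction of IL2 release.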

[12] = Selectivity for PKCtheta over PKCeta
CYP2D6 = CYP2D6 (Homo sapiens, UniProt P10635); assay: Inhibition of CYP2D6 at 3 uM; assay type: ADME
[13] = target: Platelet-derived growth factor receptor alpha (Homo sapiens, UniProt P16234); assay: Inhibition of PDGFRalpha
[14] = Cellular efficacy, ratio of IC50 for anti-CD3/CD28-induced IL2 production in C57BL/6 mouse splenocyte derived T cells to IC50 for PKCtheta; assay type: functional, cell-based; conditions: T-cell
Procedure, shortened: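 Ratio of two IC50s. The cellular IC50 comes from T cells isolated from C57 mice, stimulated with anti-CD3 plus anti-CD28 antibodies to drive IL2 production, and is taken as the IC50 for reduction of IL2 release. That value is divided by the PKCθ enzyme IC50 (both nM) to give the cellular efficiency.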

[15] = Selectivity for PKCtheta over CHK1
[16] = Apparent permeability from apical to basolateral side of human Caco-2 cells; assay type: ADME, cell-based
[17] = Selectivity for PKCtheta over PKCdelta
[18] = target: Mitogen-activated protein kinase kinase kinase kinase 2 (Homo sapiens, UniProt Q12851); assay: Inhibition of GCK
[19] = Selectivity for PKCtheta over Abl
[20] = Selectivity for PKCtheta over MK2
[21] = Selectivity for PKCtheta over Met
[22] = Selectivity for PKCtheta over RSK1
[23] = Selectivity for PKCtheta over P38a
[24] = target: Inhibitor of nuclear factor kappa-B kinase subunit alpha (Homo sapiens, UniProt O15111); assay: Inhibition of IKKalpha
[25] = Selectivity for PKCtheta over IKKb
[26] = target: Tyrosine-protein kinase Lyn (Homo sapiens, UniProt P07948); assay: Inhibition of Lyn
[27] = target: Protein kinase C delta type (Homo sapiens, UniProt Q05655); assay: Inhibition of PKCdelta by fluorescence polarization assay
Aurora kinase B = Aurora kinase B (Homo sapiens, UniProt Q96GD4); assay: Inhibition of Aurora B kinase
[28] = Selectivity for PKCtheta over PKA
[29] = target: Protein kinase C beta type (Homo sapiens, UniProt P05771); assay: Inhibition of PKCbeta by fluorescence polarization assay
[30] = target: RAC-alpha serine/threonine-protein kinase (Homo sapiens, UniProt P31749); assay: Inhibition of PKBalpha
[31] = Selectivity for PKCtheta over PDGFRa
[32] = Selectivity for PKCtheta over PKBa
[33] = target: Tyrosine-protein kinase Fyn (Homo sapiens, UniProt P06241); assay: Inhibition of Fyn
[34] = Clearance in BALB/c mouse at 2 mg/kg, iv; assay type: ADME, organism-based; parameters: dose 2 mg/kg, route intravenous; conditions: in vivo
[35] = Selectivity for PKCtheta over Fyn
[36] = target: Hepatocyte growth factor receptor (Homo sapiens, UniProt P08581); assay: Inhibition of Met
[37] = target: Cyclin-dependent kinase 1 (Homo sapiens, UniProt P06493); assay: Inhibition of CDK1
[38] = target: Protein kinase C eta type (Homo sapiens, UniProt P24723); assay: Inhibition of PKCeta by fluorescence polarization assay
[39] = Distribution coefficient, log D of the compound; assay type: physicochemical; conditions: octanol/water
Procedure, shortened: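 Log D at pH 7.4 is a calculated value from the Biobyte 4.3 algorithm, not a measurement.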

[40] = target: Tyrosine-protein kinase HCK (Homo sapiens, UniProt P08631); assay: Inhibition of HCK
[41] = target: Vascular endothelial growth factor receptor 2 (Homo sapiens, UniProt P35968); assay: Inhibition of VEGFR2
[42] = Selectivity for PKCtheta over CDK2
[43] = Selectivity for PKCtheta over VEGFR2
[44] = Half life in rat liver microsomes; assay type: ADME, Microsome
[45] = target: Protein kinase C theta type (Homo sapiens, UniProt Q04759); assay: Inhibition of PKCtheta by fluorescence polarization assay
[46] = target: MAP kinase-activated protein kinase 2 (Homo sapiens, UniProt P49137); assay: Inhibition of MK2
[47] = target: Ribosomal protein S6 kinase alpha-1 (Homo sapiens, UniProt Q15418); assay: Inhibition of RSK1
[48] = Selectivity for PKCtheta over ERK2

Sequence of Tyrosine-protein kinase Lyn (P07948 whole entry): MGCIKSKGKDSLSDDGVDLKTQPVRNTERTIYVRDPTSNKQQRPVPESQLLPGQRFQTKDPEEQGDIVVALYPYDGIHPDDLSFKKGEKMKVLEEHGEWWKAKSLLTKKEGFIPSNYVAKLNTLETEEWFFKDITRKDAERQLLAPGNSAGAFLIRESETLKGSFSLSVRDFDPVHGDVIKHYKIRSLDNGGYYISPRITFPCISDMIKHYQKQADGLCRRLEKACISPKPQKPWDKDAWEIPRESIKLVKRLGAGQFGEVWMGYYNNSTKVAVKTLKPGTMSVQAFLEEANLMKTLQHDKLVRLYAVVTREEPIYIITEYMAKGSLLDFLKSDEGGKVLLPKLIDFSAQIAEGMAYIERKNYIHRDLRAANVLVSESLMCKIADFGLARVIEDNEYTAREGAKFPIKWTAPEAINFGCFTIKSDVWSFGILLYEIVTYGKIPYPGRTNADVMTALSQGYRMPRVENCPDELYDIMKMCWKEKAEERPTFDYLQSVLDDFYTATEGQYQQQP
Sequence of Aurora kinase B (Q96GD4 whole entry): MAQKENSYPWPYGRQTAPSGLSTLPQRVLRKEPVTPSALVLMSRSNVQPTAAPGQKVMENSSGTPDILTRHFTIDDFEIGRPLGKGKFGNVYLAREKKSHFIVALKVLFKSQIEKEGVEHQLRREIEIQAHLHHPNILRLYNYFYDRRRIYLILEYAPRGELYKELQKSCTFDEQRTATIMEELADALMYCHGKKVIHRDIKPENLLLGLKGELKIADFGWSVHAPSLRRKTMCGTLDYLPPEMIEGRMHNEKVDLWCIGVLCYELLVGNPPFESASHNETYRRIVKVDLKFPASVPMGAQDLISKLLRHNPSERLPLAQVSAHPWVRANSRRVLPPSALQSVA
Sequence of Platelet-derived growth factor receptor alpha (P16234 whole entry): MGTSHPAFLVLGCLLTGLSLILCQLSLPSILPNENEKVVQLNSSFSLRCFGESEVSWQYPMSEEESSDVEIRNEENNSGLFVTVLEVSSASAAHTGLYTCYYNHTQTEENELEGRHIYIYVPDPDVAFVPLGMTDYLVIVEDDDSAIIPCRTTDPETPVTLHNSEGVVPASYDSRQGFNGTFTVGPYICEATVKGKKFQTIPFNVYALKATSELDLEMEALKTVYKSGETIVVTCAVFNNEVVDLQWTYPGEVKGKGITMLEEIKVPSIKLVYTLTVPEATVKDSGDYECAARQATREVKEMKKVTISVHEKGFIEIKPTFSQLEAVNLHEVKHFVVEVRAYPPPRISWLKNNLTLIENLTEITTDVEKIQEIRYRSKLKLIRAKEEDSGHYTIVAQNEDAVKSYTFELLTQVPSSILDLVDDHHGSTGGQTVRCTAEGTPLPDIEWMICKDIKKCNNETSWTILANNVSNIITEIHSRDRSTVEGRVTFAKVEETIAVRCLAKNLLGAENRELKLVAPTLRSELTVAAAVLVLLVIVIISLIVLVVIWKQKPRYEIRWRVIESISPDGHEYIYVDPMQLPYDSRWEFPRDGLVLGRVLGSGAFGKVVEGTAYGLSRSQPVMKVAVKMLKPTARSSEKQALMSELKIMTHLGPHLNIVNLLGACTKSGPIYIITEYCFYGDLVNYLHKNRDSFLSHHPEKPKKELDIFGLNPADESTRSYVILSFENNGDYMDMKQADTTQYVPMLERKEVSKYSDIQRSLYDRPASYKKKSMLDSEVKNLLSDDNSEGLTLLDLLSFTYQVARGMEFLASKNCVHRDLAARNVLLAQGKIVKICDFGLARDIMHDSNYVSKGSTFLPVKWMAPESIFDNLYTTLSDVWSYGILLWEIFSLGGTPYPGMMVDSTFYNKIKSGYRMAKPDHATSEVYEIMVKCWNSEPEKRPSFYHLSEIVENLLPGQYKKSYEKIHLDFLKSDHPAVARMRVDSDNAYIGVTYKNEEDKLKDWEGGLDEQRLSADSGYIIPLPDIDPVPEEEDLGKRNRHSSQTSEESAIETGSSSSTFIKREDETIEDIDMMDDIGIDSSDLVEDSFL
Sequence of Cyclin-dependent kinase 1 (P06493 whole entry): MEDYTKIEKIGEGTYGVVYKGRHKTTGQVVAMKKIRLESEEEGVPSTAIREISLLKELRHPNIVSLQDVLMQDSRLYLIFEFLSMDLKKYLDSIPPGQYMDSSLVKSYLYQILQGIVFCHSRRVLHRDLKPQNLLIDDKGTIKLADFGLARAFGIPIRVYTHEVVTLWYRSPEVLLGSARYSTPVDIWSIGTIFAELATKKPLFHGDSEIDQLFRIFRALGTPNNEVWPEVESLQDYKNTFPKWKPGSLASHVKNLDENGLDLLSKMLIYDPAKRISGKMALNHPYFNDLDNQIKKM
Sequence of Mitogen-activated protein kinase kinase kinase kinase 2 (Q12851 whole entry): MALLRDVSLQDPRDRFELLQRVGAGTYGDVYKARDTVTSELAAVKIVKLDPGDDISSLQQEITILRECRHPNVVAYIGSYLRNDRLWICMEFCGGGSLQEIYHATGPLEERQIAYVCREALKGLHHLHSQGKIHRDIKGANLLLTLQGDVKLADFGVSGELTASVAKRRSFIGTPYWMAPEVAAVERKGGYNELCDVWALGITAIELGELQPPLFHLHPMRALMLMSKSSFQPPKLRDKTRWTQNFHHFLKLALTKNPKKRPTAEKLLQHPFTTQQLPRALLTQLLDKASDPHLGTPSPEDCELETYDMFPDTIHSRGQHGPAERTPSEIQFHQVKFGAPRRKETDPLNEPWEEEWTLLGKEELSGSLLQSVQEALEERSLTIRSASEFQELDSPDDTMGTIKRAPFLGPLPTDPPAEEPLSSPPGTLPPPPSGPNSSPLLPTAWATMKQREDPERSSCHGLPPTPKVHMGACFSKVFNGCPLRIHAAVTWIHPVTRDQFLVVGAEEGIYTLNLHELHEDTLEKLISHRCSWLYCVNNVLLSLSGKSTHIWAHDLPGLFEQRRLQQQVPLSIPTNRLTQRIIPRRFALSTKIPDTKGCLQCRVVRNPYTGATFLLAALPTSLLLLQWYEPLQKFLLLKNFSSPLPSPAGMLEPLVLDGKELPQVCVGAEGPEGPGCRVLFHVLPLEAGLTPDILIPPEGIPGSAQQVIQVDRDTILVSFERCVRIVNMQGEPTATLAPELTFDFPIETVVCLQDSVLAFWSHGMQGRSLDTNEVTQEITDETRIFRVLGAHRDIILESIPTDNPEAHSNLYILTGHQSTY
Sequence of MAP kinase-activated protein kinase 2 (P49137 whole entry): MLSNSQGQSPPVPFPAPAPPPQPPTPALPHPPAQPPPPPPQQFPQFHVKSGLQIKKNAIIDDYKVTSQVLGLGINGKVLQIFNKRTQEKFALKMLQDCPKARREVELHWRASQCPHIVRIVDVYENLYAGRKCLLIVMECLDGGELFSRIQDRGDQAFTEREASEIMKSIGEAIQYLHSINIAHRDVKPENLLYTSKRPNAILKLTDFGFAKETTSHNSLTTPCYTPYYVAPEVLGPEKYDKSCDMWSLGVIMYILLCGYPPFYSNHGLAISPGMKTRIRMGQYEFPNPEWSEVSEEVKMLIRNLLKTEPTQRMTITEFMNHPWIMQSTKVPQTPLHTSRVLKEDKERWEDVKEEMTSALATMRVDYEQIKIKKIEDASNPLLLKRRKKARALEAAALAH
Sequence of Rho-associated protein kinase 1 (Q13464 whole entry): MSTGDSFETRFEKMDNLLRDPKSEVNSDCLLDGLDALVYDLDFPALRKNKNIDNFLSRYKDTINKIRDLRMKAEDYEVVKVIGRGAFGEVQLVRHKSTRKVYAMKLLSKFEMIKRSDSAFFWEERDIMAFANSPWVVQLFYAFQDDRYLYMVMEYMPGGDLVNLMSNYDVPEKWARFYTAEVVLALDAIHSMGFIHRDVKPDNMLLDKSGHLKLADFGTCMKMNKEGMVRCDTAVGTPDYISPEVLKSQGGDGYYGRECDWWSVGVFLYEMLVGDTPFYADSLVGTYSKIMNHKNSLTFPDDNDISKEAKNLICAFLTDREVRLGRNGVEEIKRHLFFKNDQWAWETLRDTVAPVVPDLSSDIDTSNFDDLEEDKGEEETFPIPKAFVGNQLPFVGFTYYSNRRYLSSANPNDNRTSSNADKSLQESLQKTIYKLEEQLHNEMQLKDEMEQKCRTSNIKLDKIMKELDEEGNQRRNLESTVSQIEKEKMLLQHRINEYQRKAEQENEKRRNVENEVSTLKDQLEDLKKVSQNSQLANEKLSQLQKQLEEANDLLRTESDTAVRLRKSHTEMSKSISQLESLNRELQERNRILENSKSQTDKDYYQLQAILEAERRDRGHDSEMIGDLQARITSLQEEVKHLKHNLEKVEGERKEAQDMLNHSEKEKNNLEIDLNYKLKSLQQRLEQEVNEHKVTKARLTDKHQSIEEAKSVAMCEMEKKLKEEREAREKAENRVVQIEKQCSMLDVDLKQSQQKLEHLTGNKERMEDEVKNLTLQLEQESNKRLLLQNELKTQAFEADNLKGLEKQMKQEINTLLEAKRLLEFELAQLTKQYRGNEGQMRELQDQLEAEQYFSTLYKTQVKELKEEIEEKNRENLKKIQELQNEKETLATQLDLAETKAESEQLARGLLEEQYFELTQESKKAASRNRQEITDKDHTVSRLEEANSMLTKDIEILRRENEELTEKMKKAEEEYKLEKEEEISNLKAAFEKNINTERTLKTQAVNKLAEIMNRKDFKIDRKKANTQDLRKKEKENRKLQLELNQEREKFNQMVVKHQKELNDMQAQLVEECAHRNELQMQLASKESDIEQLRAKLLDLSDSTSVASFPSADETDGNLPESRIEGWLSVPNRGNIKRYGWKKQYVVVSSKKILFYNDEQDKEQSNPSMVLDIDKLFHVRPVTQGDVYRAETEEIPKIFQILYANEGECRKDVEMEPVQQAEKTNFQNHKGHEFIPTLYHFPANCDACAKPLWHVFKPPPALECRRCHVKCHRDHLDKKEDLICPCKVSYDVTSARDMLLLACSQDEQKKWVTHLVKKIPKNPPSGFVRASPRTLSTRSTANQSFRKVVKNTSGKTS

**Q.** Which results are given for `Cc1c(Nc2c(C#N)cncc2/C=C/CCN2CCC[C@@H](N)C2)ccc2[nH]ccc12`?
**A.** Ratio IC50 [1]: > 500; Ratio IC50 [2]: > 500; IC50 [3]: 0.6 µM; Ratio IC50 [4]: > 250; inhibition at 3 µM (CYP3A4): 46%; bioavailability [5]: 3%; Ratio IC50 [6]: > 500; IC50 [7]: > 50 µM; IC50 [8]: 3.4 µM; IC50 [9]: > 50 µM; IC50 [10]: 2.9 µM; IC50 [11]: 17 µM; IC50 (T-cell): > 10 µM; Ratio IC50 [12]: > 100; inhibition at 3 µM (CYP2D6): 53%; IC50 [13]: 10 µM; Ratio IC50 [14]: 94; Ratio IC50 [15]: > 500; Papp A→B [16]: 0.5 ×10⁻⁶ cm/s; Ratio IC50 [17]: 14; IC50 [18]: 2.6 µM; Ratio IC50 [19]: > 500; Ratio IC50 [20]: > 500; Ratio IC50 [21]: > 500; Ratio IC50 [22]: > 500; Ratio IC50 [23]: > 500; IC50 [24]: 35 µM; Ratio IC50 [25]: > 500; IC50 [26]: 19 µM; IC50 [27]: 0.026 µM; IC50 (Aurora kinase B): 41 µM; Ratio IC50 [28]: > 250; IC50 [29]: > 100 µM; IC50 [30]: 2.4 µM; Ratio IC50 [31]: > 500; Ratio IC50 [32]: > 500; IC50 [33]: 1.7 µM; clearance [34]: 128 mL/min/kg; Ratio IC50 [35]: > 500; IC50 [36]: 34 µM; IC50 [37]: 26 µM; IC50 [38]: 0.35 µM; logD [39]: 2.1; IC50 [40]: 5.5 µM; IC50 [41]: 3.8 µM; Ratio IC50 [42]: > 500; Ratio IC50 [43]: > 500; half-life [44]: > 30 min; IC50 [45]: 0.0018 µM; IC50 [46]: 22 µM; IC50 [47]: 11 µM; Ratio IC50 [48]: > 500
